pIC50: −log10 of the molar value. Active and inactive are the calls of the source.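 Rule for the calls: active = compounds blocking at least half of the virus-caused cell damage in the dose series; inactive = the rest.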

The subject of this assay is HEp-2 RSV Long CPE inhibition, luminescence. In words: inhibitors of RSV-induced HEp-2 cell death – RSV Long, synthesized compounds, set 5, dose response (AID 493088). In a few lines: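 Compound dosing: 8-point twofold dilution series, 0.39–50 µM final, 0.5% DMSO; test system: RSV Long-infected HEp-2 cells; reagent: RSV Long, MOI 0.45; benchmarks: cell-only and virus-only wells; times: 6-day incubation of infected, compound-treated cells at 37 °C; repeats: triplicates; measured by: luminescence measurement of virus-induced cytopathic effect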
Broadly, the IC50 is the midpoint of a concentration-inhibition curve. Consider `CC(=O)c1ccccc1NC(=O)[C@@H]1CCCN1S(=O)(=O)c1cccc2cccnc12`, for which the IC50 is > 50 µM (inactive).
The term pIC50 denotes the IC50 on a negative log10 scale, so that one unit is a factor of ten. As to `CCOC(=O)c1ccc2[nH]c3c(c2c1)CN(C)CC3`, the pIC50 was 4.55.
On the same count and under the same terms, the figure for `COCCCNC(=O)c1ccc(Cn2c(=O)c3ccccc3n(Cc3ccc(C)cc3)c2=O)cc1` is 5.77.
Consider `Cc1ncccc1NC(=O)[C@@H]1CCCN1S(=O)(=O)c1cccc2cccnc12`, for which the IC50 is > 50 µM (inactive).
Take `CCc1ccccc1NC(=O)[C@@H]1CCCN1S(=O)(=O)c1cccc2cccnc12`: the pIC50 was 4.79.

The values above are taken from PubChem BioAssay AID493088 (Southern Research Specialized Biocontainment Screening …, 2011).
